In brackets after ≈: the same amount, converted by molar mass.

Series [1] can be described thus: Concentration which inhibits luciferase activity by 50% when the luciferon concentration is at its Km. Details: species or system Lampyridae. Summed up: (§1)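 Luciferase purified from Photinus pyralis lanterns by affinity chromatography; light-emission assay at 25 ± 1 °C with 2 mM ATP, competitive versus luciferin. Diols added in ethanol (final 23 mM, also in controls). Triplicate activities at ~5 diol levels each paired with control; Ki by weighted least squares from ~15 estimates; EC50 = 2Ki at luciferin Km.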

Series [2] can be described thus: Aqueous solubility in 25 mM N-glycyl-glycine and 10 mM MgSO4 (pH 7.8). The series is classed as physicochemical. The settings on record: 25 mM N-glycyl-glycine and 10 mM MgSO4 buffer, read-out: S. Summed up: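 Diol solubility measured at 25 ± 1 °C in pH 7.8 buffer (25 mM N-glycylglycine, 10 mM MgSO4), a modified Curry method; dissolved diol quantified by inhibition of firefly luciferase. Values mean ± SE.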

Series [3] in a line: Inhibition constant for firefly luciferase was evaluated. Set-up: species or system Lampyridae. The procedure, abridged:
as §1

Series [4] in a line: Concentration which anesthetizes 50% of a population of Rana temporaria tadpoles at 20 degrees Centigrade. The series is classed as functional, frog. The procedure, abridged: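 Rana temporaria tadpoles (20–25 mm) at 20 ± 1 °C, six per beaker in 7–10 beakers of tap water with graded diol. Endpoint: no reflex to gentle glass-rod tap on side or snout, tested every 15 min up to 2 h; Waud dose–response analysis. Convulsing tadpoles excluded.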

A short description of series [5]: Headecane/water partition coefficient expressed as the equilibrium ratio of the molar concentration in n-hexadecane to that in the buffer. In kind it is physicochemical. Summed up:
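Molar partition between n-hexadecane and pH 7.8 glycylglycine/MgSO4 buffer at 25 ± 1 °C; aqueous diol measured by luciferase method; at least five independent determinations per diol; mean ± SE.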

Take `OCCCCCCC(Br)CCCCCO` (stereo not given): the results for the EC50 in series [1] and in series [4] were 29.2 µM and 97 µM, respectively. The solubility in series [2] worked out at 2260 µM (≈ 636 µg/mL). Besides, the Ki (usually a measure of affinity in units of concentration, obtained from inhibition or displacement) in series [3] worked out at 14.6 µM. The Khd in series [5] amounted to 0.32.

For `OCCCCCCCC(Br)CCCCO` (stereo not given), the EC50 – broadly, the midpoint of the concentration-response curve – in series [1] worked out at 7.38 µM; in series [4], 29 µM. Also, the solubility in series [2] stood at 2340 µM (≈ 658 µg/mL). In series [3], this molecule showed a Ki of 3.69 µM. Moreover, in series [5], the Khd came out at 0.9.

`OCCCCCCCCCCC(Br)CO` (stereo not given): the EC50 in series [1] turned out to be 0.88 µM; in series [4] it was 34 µM. For the same molecule, the solubility in series [2] was 725 µM (≈ 204 µg/mL). Further, in series [3], the inhibition constant Ki came out at 0.44 µM. Also, the Khd in series [5] is given as 13.

For the molecule `OCCCCCCCCCCCCO`, the EC50 was 1.54 µM in series [1] and 39 µM in series [4]. Also, in series [2], the solubility was determined as 95 µM (≈ 19.2 µg/mL). In series [3], this molecule came in with a Ki of 0.77 µM. Further, the Khd in series [5] stood at 4.7.

Consider `OCCCCCCCCCC(Br)CCO` (stereo not given), for which the EC50 in series [1] turned out to be 1.74 µM; in series [4] it was 56 µM. For the same molecule, the solubility in series [2] amounted to 800 µM (≈ 225 µg/mL). The same molecule yielded a Ki in series [3] of 0.87 µM. The Khd in series [5] is listed as 3.1.

For the origin of these results see ChEMBL document CHEMBL1126662, “Synthesis and use of the n-bromododecane-1,12-diols as conformational probes for general anesthetic target sites” (J Med Chem, 1993).
